The results in this text go back to ChEMBL document CHEMBL3227946, “Antianaphylactic agents. 1. 2-(Acylamino)oxazoles” (1979).

Each structure is given as a SMILES string. The source made the active and inactive calls. The rule behind the calls is not given here.

One experiment relates to Rattus norvegicus. Briefly: Antianaphylactic activity in antiovalbumin IgE serum-treated Wistar rat at 2 x 100 mg/kg, po administered 2.5 hrs prior to ovalbumin challenge measured after 45 mins by passive cutaneous anaphylaxis test. It counts as functional, organism-based. Further details: dose 100 mg/kg. The conditions noted are these: in the assay text read “2 hrs and again 30 mins prior to” for “2.5 hrs prior to”. In short, it runs like this:
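Female Wistar rats, shaved and lightly anaesthetized, received an intradermal abdominal injection of diluted rat antiovalbumin IgE serum. After 24 h they were challenged iv with ovalbumin mixed with dye. Compound was given at 2 h and again at 30 min before challenge. Rats were killed 45 min after challenge and the blue area on the inner skin surface was measured.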

Experiment [1] can be described thus: Antianaphylactic activity in human chopped lung treated with atopic serum isolated from patients allergic to cocksfoot pollen assessed as inhibition of antigen-induced histamine release at 10 ug/mL after 15 mins relative to control. It counts as functional. The conditions noted are these: 0.25 h. In short, it runs like this:
(§1)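 Surgical human lung (bronchial carcinoma resections) was washed in Hank's, chopped into 0.5-mm cubes and incubated for 18 h at 18 °C with atopic serum from cocksfoot pollen-allergic patients. Tissue was washed, equilibrated in Tyrode's at 37 °C and challenged with saline pollen extract ± compound for 15 min. Histamine or SRS-A in the supernatant was bioassayed on guinea pig ileum. Values are % inhibition, mean of four samples.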

Experiment [2] concerns Cavia porcellus. Briefly: Antianaphylactic activity in ovalbumin/ovalbumin aerosol sensitized guinea pig bronchospasm model assessed as ratio of mean collapse time after pretreatment with compound to mean collapse time of control animal at 2 x 100 mg/kg, po compound administered prior to antigen challenge by Herxheimer test. The format is functional. A digest of the protocol: (§2)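 Ovalbumin-sensitized male guinea pigs were exposed in a chamber to ovalbumin aerosol (1% w/v) until a convulsive cough; that time is the collapse time. Compound was given orally either 2 h before challenge or in two doses at 0.5 and 3 h before. Where used, mepyramine was given at 0.5 mg/kg sc 0.5 h before. Ratio is mean collapse time of treated animals over that of controls.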

Experiment [3] in a line: Antianaphylactic activity in ovalbumin sensitized albino guinea pig chopped lung assessed as inhibition of antigen-induced histamine release at 10 ug/mL after 15 mins relative to control. It counts as functional, Cavia porcellus. A digest of the protocol: (§3)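 Lungs were perfused with Tyrode's, chopped into 0.5-mm cubes and split into 100-mg aliquots. Aliquots were challenged with antigen ± compound and rocked at 37 °C for 15 min. Unchallenged controls gave spontaneous release. Supernatant histamine or SRS-A was bioassayed on guinea pig ileum against standards. Values are % inhibition, mean of four samples.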

Experiment [4] can be described thus: Antianaphylactic activity in ovalbumin sensitized albino guinea pig chopped lung assessed as inhibition of antigen-induced slow-reacting substance of anaphylaxis release at 10 ug/mL after 15 mins relative to control. It counts as functional, Cavia porcellus. A digest of the protocol:
as §3

The nature of experiment [5]: Antianaphylactic activity in human chopped lung treated with atopic serum isolated from patients allergic to cocksfoot pollen assessed as inhibition of antigen-induced slow-reacting substance of anaphylaxis release at 10 ug/mL after 15 mins relative to control. Particulars: 0.25 h. It counts as functional. In short, it runs like this:
as §1

In experiment [6] the test system is Cavia porcellus. Briefly: Antianaphylactic activity in ovalbumin/ovalbumin aerosol sensitized guinea pig bronchospasm model assessed as ratio of mean collapse time after pretreatment with compound in presence of mepyramine to mean collapse time of control animal at 2 x 100 mg/kg, po compound administered prior to antigen challenge by Herxheimer test. The format is functional. In short, it runs like this:
as §2

Experiment [7] deals with Cavia porcellus. Briefly: Antianaphylactic activity in ovalbumin/ovalbumin aerosol sensitized guinea pig bronchospasm model assessed as ratio of mean collapse time after pretreatment with compound to mean collapse time of control animal at 0.5 mg/kg, sc by Herxheimer test. The format is functional. The conditions noted are these: route subcutaneous. In short, it runs like this: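 Ovalbumin-sensitized male guinea pigs were given mepyramine at 0.5 mg/kg sc 0.5 h before exposure to ovalbumin aerosol (1% w/v) in a chamber. Collapse time is the time to a convulsive cough. Ratio is mean collapse time of mepyramine-treated animals over that of controls.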

In experiment [8] the test system is Cavia porcellus. Briefly: Antianaphylactic activity in ovalbumin/ovalbumin aerosol sensitized guinea pig bronchospasm model assessed as ratio of mean collapse time after pretreatment with compound in presence of mepyramine to mean collapse time of control animal at 1 x 2 mg/kg, po compound administered prior to antigen challenge by Herxheimer test. The format is functional. A digest of the protocol:
as §2

The test system of experiment [9] is Cavia porcellus. Briefly: Antianaphylactic activity in ovalbumin/ovalbumin aerosol sensitized guinea pig bronchospasm model assessed as ratio of mean collapse time after pretreatment with compound to mean collapse time of control animal at 1 x 2 mg/kg, po compound administered prior to antigen challenge by Herxheimer test. The format is functional. In short, it runs like this: as §2

Broadly, the inhibition is the share of the control response that was lost under treatment. `CCCCN(C(=O)C(C)C)c1nc(C)co1` [ISAMOXOLE]: the result in the experiment with Rattus norvegicus was inactive. For the same compound, the inhibition at 10 µg/mL in experiment [1] worked out at 23%; in experiment [5] it was 93%. For the same compound, the Ratio with Cavia porcellus [2] was 4.6; with Cavia porcellus [6] it was 5.9. In addition, the entries for the “inhibition (INH)” value in experiment [3] and in experiment [4] were 38% and 54%, respectively.
As for `CCCCC(=O)N(CCC)c1nc(C)co1`, in the experiment on Rattus norvegicus, the result was inactive. Also, the inhibition at 10 µg/mL came out at 0% in experiment [1] and 38% in [5]. The Ratio in the experiment with Cavia porcellus [2] was 0.8; in the experiment on Cavia porcellus [6], 5.8. The figures for the “inhibition (INH)” value in experiment [3] and in experiment [4] were 48% and 55%, respectively.
With `CCCCN(C(=O)C1CCC1)c1nc(C)co1`, the outcome in the experiment with Rattus norvegicus was inactive. In addition, the inhibition at 10 µg/mL in [1] was 0%; in experiment [5] it was 55%. Besides, the Ratio in the experiment with Cavia porcellus [2] was found to be 1.5; with Cavia porcellus [6] it was 7.4. In addition, the “inhibition (INH)” value in experiment [3] was 34%; in experiment [4], 74%.
`CCCCCC(=O)N(CCC)c1nc(C)co1`: the result in the experiment with Rattus norvegicus was inactive. For the same compound, the inhibition at 10 µg/mL in experiment [1] was determined as 44%; in [5], 47%. Besides, the Ratio in the experiment on Cavia porcellus [2] worked out at 1.4; in the experiment on Cavia porcellus [6] it was 4.7. In addition, the entries for the “inhibition (INH)” value in [3] and in experiment [4] were 44% and 47%, respectively.
Regarding `COc1ccc(CN(CCN(C)C)c2ccccn2)cc1` [PYRILAMINE], in the experiment on Cavia porcellus [7], the Ratio turned out to be 3.7.
As for `CN1CCC(=C2c3ccccc3CC(=O)c3sccc32)CC1` [KETOTIFEN], the inhibition at 10 µg/mL in experiment [1] is 23%; in experiment [5] it was 100%. In addition, the Ratio was found to be 7.2 with Cavia porcellus [8] and 4.2 in the experiment on Cavia porcellus [9].
In the case of `CCCCN(C(=O)C1CC1)c1nc(C)co1`, in the experiment on Rattus norvegicus, the outcome was inactive. The values for the inhibition at 10 µg/mL in experiment [1] and in [5] were 0% and 72%, respectively. Also, the Ratio in the experiment on Cavia porcellus [2] is reported as 12.2; with Cavia porcellus [6] it was 13.9. In addition, the entries for the “inhibition (INH)” value in [3] and in [4] were 22% and 46%, respectively.
For the compound `CCCCN(C(=O)C(C)(C)C)c1nc(C)co1`, the result with Rattus norvegicus was inactive. In addition, the figures for the inhibition at 10 µg/mL in experiment [1] and in [5] were 37% and 23%, respectively. Besides, the figures for the Ratio in the experiment on Cavia porcellus [2] and in the experiment with Cavia porcellus [6] were 4.4 and 7.7, respectively. The “inhibition (INH)” value in [3] came to 0%; in experiment [4] it was 23%.
For the compound `CCCCN(C(=O)CCC)c1nc(C)co1`, in the experiment with Rattus norvegicus, the result was inactive. The inhibition at 10 µg/mL in [1] was determined as 14%; in experiment [5], 88%. The values for the Ratio with Cavia porcellus [2] and in the experiment with Cavia porcellus [6] were 4.3 and 6.4, respectively. The “inhibition (INH)” value is 33% in [3] and 52% in experiment [4].
